From the array DNA melting data of Ke et al. (doi:10.1101/2024.01.08.574731)

Tests used:
[1] = melting temperature; fluorescence melt of hairpins on a sequencing array, two-state fit, raised by 9.35 °C to match UV melts; conditions: sodium 0.088 M
Procedure, shortened: (§1)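 Cy3 fluorescence of library hairpins on a sequenced MiSeq flow cell, with annealed Cy3 and quencher oligos, was imaged in 50 mM Na-HEPES pH 8.0, 25 mM NaCl in 2.5 °C steps up to 60 °C. Signals were normalised to pre-quench Cy3 and to control variants. Melting temperature and folding enthalpy came from bootstrapped two-state fits, inverse-variance combined over four replicates. Fitted temperatures were raised by 9.35 °C to match UV melts.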

[2] = folding enthalpy; higher = less favourable; fluorescence melt of hairpins on a sequencing array, two-state fit; conditions: sodium 0.088 M
Procedure, shortened: as §1

Sequence | Tm [1] [°C] | folding enthalpy [2] [kcal/mol]
GTTTTTGAAAAAAAAC ((((((....)))))) | 43.3 | -27.3
GGCTTTGGAAACGAAGTC (.(((.(....).))).) | 34.7 | -14.7
GATCGCTGGCGCGATC ((((((....)))))) | 65.9 | -35.7
GCCACGCGAAAGCCTGGC ((((.((....)).)))) | 59.6 | -30.4
GCGTTAAACGC ((((...)))) | 50.9 | -19
GTATTTGGAAACGAATAC (((((.(....).))))) | 35.8 | -30.2
GTCCTTCCGAAAGGAGAC (((..(((....)))))) | 28.1 | -11.4
GATCCGGTAGCGGATC ((((((....)))))) | 64.2 | -31.3
GATCCAATAATGGATC ((((((....)))))) | 47.5 | -31.1
GGGTCAGGAAACTGATCC ((.((((....)))).)) | 51.9 | -38.9
GCGGGTTCGAAAGAACGC (((..(((....)))))) | 45.5 | -12.3
GTGGTGGAAACACCAC ((((((....)))))) | 66.6 | -34.7
GGCTTCGAAAGAACGGCC ((((((....)))..))) | 43 | -27.9
GCGGAATCCGC ((((...)))) | 51.7 | -23.4
GGCAACGAAAGTTACGCC ((((((....)))..))) | 44.4 | -24.2
GATCCGCTGCCGGATC ((((((....)))))) | 57 | -36.4
GCGCCGCGAAAGCGAAGC ((..(((....)))..)) | 64.8 | -32
GTCTGCGAAAGCACGGAC ((((((....)))..))) | 38.9 | -15.2
GAGCTACCGAAAGGTCTC (((..(((....)))))) | 27.6 | -13.5
GCCGCCGAAAGGCATGGC ((((((....)))..))) | 63 | -19.9
GAGGTGGGAAACCGCTTC ((.(.((....)).).)) | 50 | -19.1
GGGTTTGGAAACAAACCC (((((((....))))))) | 66.8 | -39.6
GTAATCACGAAAGTGTAC (((..(((....)))))) | 29.3 | -10.9
CGCGGAACTGTCCGCG ((((((....)))))) | 64.8 | -45.6

Sequence | Tm [1] [°C] | folding enthalpy [2] [kcal/mol]
GTGCCGGGAAACTGGCAC (((((.(....).))))) | 66 | -37
GATCTGCGAAAGCAAATC (((.(((....))).))) | 36.5 | -18.4
GCACTGTCGAAAGACTGC (((..(((....)))))) | 39.4 | -15.9
GATCCATTCCTGGATC ((((((....)))))) | 50.3 | -39.1
GTTTGAGCGAAAGCTAAC (((..(((....)))))) | 31.1 | -10.5
GCGTACCTACGC ((((....)))) | 52.8 | -29.7
GCCTGGCGAAAGCGCGGC (((..((....))..))) | 57.1 | -19
GCGTAATGACGC ((((....)))) | 51.5 | -23.2
GCCGTGCGAAAGCCAGGC (((..((....))..))) | 62.8 | -23.9
GTCCGGAAACGGAC (((((....))))) | 67.4 | -28.2
GGGCGCGAAAGCGTTCCC ((((((....)))..))) | 52.3 | -13.7
GGATGGGAAACCATCC ((((((....)))))) | 59.2 | -37.3
GCGATCCATCGC ((((....)))) | 57.2 | -27.3
GCATAACGAAAGTTTTGC (((.(((....))).))) | 48.8 | -30.7
GCAATTGGAAACAATTGC (((((((....))))))) | 58.9 | -43.9
GGTATAGGAAACTATGCC ((.((((....)))).)) | 43.2 | -33.1
GCCGGGGGAAACTCCGGC (((((.(....).))))) | 68.5 | -39.3
GGGCATGCGAAAGCACCC (((..(((....)))))) | 42.3 | -18.6
GCAGCCGAAAGGCACTGC ((((((....)))..))) | 45.4 | -13.7
GCCGCCCGAAAGGGGGC (((.(((....)))))) | 68.7 | -18
CGTAGCGGAAACGCCACG (((.(((....))).))) | 46.9 | -32
GTCATCGAAAGATAGGAC ((((((....)))..))) | 30.9 | -15.7
GGGTACGAAAGTATCCC ((((((....))).))) | 51.8 | -37.3
GAAGTCGGAAACGACTTC (((((((....))))))) | 66 | -36.4

Sequence | Tm [1] [°C] | folding enthalpy [2] [kcal/mol]
GCTATCCGAAAGGACAGC (((.(((....))).))) | 49 | -31.7
GTTATCGAAAGATAAAAC ((((((....)))..))) | 26.5 | -9.3
GCTACCGGAAACGGTAAC (.(((((....))))).) | 37.2 | -12.9
GCCGTCCGAAAGGAGGC (((.(((....)))))) | 58.4 | -27.4
CGTAACGGAAACGTGACG (((.(((....))).))) | 49.6 | -47
GATCTGTAACCAGATC ((((((....)))))) | 46.8 | -29.3
GCACCAGGAAACTGGTAC (.(((((....))))).) | 39.6 | -16.7
GGAGGGCGAAAGCCGTCC (((.(((....))).))) | 67 | -21
GGGAGCGAAAGCTTACCC ((((((....)))..))) | 42.5 | -16.9
GATCATCGAATGATC ((((((...)))))) | 43.6 | -25.6
GTGTTCCGAAAGGACCAC (((.(((....))).))) | 49.7 | -38.4
GGGCGATCGAAAGATCCC (((..(((....)))))) | 48.6 | -17.1
GCGAGGCGAAAGCACCGC (((..((....))..))) | 61.8 | -22.8
GAATACGAAAGTACTTC ((((((....))).))) | 30.2 | -17
GAATCCGAAAGGATTTC ((((((....))).))) | 48.6 | -13.8
GCGGGCGAAAGCCTCGC ((((((....))).))) | 66.3 | -21.9
GCTTGGCGAAAGCAAGGC ((.(.((....)).).)) | 45.6 | -14.9
GATCCGACGAAAGTCATC (((..(((....)))))) | 25.9 | -9.01
GTCGGGCGAAAGCCGAC (((.(((....)))))) | 68.6 | -23
GAGTTAGGAAACTAACTC (((((((....))))))) | 54.8 | -36.3
GCGTTGAACGC ((((...)))) | 54.1 | -18.2
GCGACGATTCGC ((((....)))) | 44.6 | -15.9
GTTAGGGCGAAAGCCAAC (((..(((....)))))) | 29.3 | -8.42
GCAAACGAAAGTTTGTGC ((((((....)))..))) | 52.8 | -25.2

Sequence | Tm [1] [°C] | folding enthalpy [2] [kcal/mol]
GTAGATCGAAAGATGTAC (((.(((....))).))) | 42.6 | -31.6
GACCCTACGAAAGTAGTC (((..(((....)))))) | 28 | -11.3
GTCGGTCGAAAGACGGAC (((.(((....))).))) | 59.1 | -34.8
GATTGTGGAAACATAATC ((((.((....)).)))) | 36.1 | -27.3
GCGTACTTACGC ((((....)))) | 54.7 | -26.1
GCATGGCGAAAGCGCTGC (((..((....))..))) | 51.6 | -18.6
GCACCGCGAAAGCGAAGC ((..(((....)))..)) | 41.4 | -11.7
GGGAGACGAAAGTCCCC (((.(((....)))))) | 56.4 | -35.5
GCACAAGGAAACTTGTGC (((((((....))))))) | 67.4 | -33.7
GAGGGGCGAAAGCCTCTC (((.(((....))).))) | 58 | -23.3
GATCTTTGCCAAGATC ((((((....)))))) | 42.5 | -29.7
GCAAGTCGAAAGACATGC (((.(((....))).))) | 52.7 | -29.1
GTCATGTCGAAAGACGAC (((..(((....)))))) | 38 | -14.8
GGCTCCGGAAACAGAGCC (((((.(....).))))) | 50.5 | -34
GGACCCGAAAGGGCATCC ((((((....)))..))) | 34.2 | -11.7
GTGTTGGGAAACTAACAC (((((.(....).))))) | 46.7 | -36.4
GGACATGGAAACATGTTC (.(((((....))))).) | 47.4 | -27.6
GTCTATGGAAACATAGGC (.(((((....))))).) | 44 | -30.7
GCCTCGCGAAAGCGAAGC ((.((((....)))).)) | 56.5 | -18.7
GTTAAAGAAATTTAAC ((((((....)))))) | 29.6 | -14.3
GCTACCGAAAGGTGCAGC ((((((....)))..))) | 43.5 | -12.6
